Measured values taken from ChEMBL document CHEMBL1145178, “Exploring the role of different drug transport routes in permeability screening” (J Med Chem, 2005).
Where a SMILES comes first, the peptide text is derived from it.

Columns and labels:
[1] = Permeability Coefficient in Caco-2 cell culture model; type: ADME, cell-based; conditions: human
[2] = Permeability Coefficient in 2/4/A1 cell model; type: ADME, cell-based, Homo sapiens
[3] = Fraction absorbed in human intestine after oral administration compound was measured; type: ADME, tissue-based
[4] = Permeability Coefficient in hexadecane membranes model; type: ADME, cell membranes; conditions: not told
Summary of the method: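 Hexadecane (5% v/v in hexane) was loaded onto 0.4 µm polycarbonate filters, and the hexane was evaporated for ≥1 h at RT. Drug in HBSS/25 mM HEPES pH 7.4 was placed donor side, with pH 7.4 buffer receiver side, at 37°C and 500 rpm stirring. Receiver sampled over 10–120 min.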

Structure (SMILES)	Papp [1]	Papp [2]	Fa [3]	Papp [4]	Papp (Homo sapiens)
CN(Cc1cnc2nc(N)nc(N)c2n1)c1ccc(C(=O)NC(CCC(=O)O)C(=O)O)cc1 (single isomer, unassigned) [METHOTREXATE]	0.3 nm/s	52 nm/s	59%	0.2 nm/s	
Nc1nc2c(ncn2COCCO)c(=O)[nH]1 [ACYCLOVIR]	3.8 nm/s	82 nm/s	19%		0.034 cm/s · 10E6
C=CCc1ccccc1OCC(O)CNC(C)C (configuration not stated) [ALPRENOLOL]		2900 nm/s		1600 nm/s	
Cc1cc(=O)n(-c2ccccc2)n1C [ANTIPYRINE]		2500 nm/s		110 nm/s	
CN/C(=N/CCSCc1nc[nH]c1C)NC#N [CIMETIDINE]	6.7 nm/s	390 nm/s	80%	0.85 nm/s	
O=P(O)(O)C(Cl)(Cl)P(=O)(O)O [CLODRONIC ACID]	0.59 nm/s	45 nm/s	3%	120 nm/s	
CN1CC(=O)NC1=N [CREATININE]	12 nm/s	210 nm/s	70%	1.2 nm/s	
O=c1[nH]cnc2c1ncn2[C@H]1CC[C@@H](CO)O1 [DIDANOSINE]	2.5 nm/s	140 nm/s	42%	0.99 nm/s	
C[C@H]1O[C@@H](O[C@H]2[C@@H](O)C[C@H](O[C@H]3[C@@H](O)C[C@H](O[C@H]4CC[C@@]5(C)[C@H](CC[C@@H]6[C@@H]5C[C@@H](O)[C@]5(C)[C@@H](C7=CC(=O)OC7)CC[C@]65O)C4)O[C@@H]3C)O[C@@H]2C)C[C@H](O)[C@@H]1O [DIGOXIN]	13 nm/s	67 nm/s	81%	1.2 nm/s	
O=C(O)P(=O)(O)O [FOSCARNET]	0.43 nm/s	95 nm/s	17%	3.6 nm/s	
Nc1nc(O)c2ncn(COC(CO)CO)c2n1 [GANCICLOVIR]			5%		
CN(CC(=O)O)C(=O)CN [GLYCYLSARCOSINE] (HELM PEPTIDE1{G.[Sar]}$$$$V2.0)	5 nm/s	110 nm/s	100%	2.5 nm/s	
OC[C@H]1O[C@@H](O[C@@H]2[C@@H](CO)O[C@](O)(CO)[C@H]2O)[C@H](O)[C@@H](O)[C@H]1O [LACTULOSE]		89 nm/s	1%	0.81 nm/s	
Nc1nc(=O)c2ncn([C@@H]3C[C@H](CO)[C@H]3CO)c2[nH]1 [LOBUCAVIR]	8.8 nm/s	140 nm/s	50%	0.57 nm/s	
OC[C@@H](O)[C@@H](O)[C@H](O)[C@H](O)CO [MANNITOL]		110 nm/s		1.7 nm/s	
CN(C)C(=N)N=C(N)N [METFORMIN]	6.6 nm/s	200 nm/s		5.1 nm/s	
Cc1ccccc1N1C(=O)c2cc(S(N)(=O)=O)c(Cl)cc2NC1C (configuration not stated) [METOLAZONE]	43 nm/s	140 nm/s	64%	11 nm/s	
COCCc1ccc(OCC(O)CNC(C)C)cc1 (configuration not stated) [METOPROLOL]		1900 nm/s		86 nm/s	
O=C1c2c(O)ccc(O)c2C(=O)c2c(NCCNCCO)ccc(NCCNCCO)c21 [MITOXANTRONE]	23 nm/s	73 nm/s		7.4 nm/s	
CC(C)(C)NCC(O)COc1cccc2c1C[C@H](O)[C@H](O)C2 (some centres not stated) [NADOLOL]	2.8 nm/s	140 nm/s	30%	0.32 nm/s	
O=C(O)c1cc(/N=N/c2ccc(O)c(C(=O)O)c2)ccc1O [OLSALAZINE]	0.5 nm/s	45 nm/s	3%	120 nm/s	
CC(C)NCC(O)COc1cccc2[nH]ccc12 (configuration not stated) [PINDOLOL]		670 nm/s		7.3 nm/s	
CC(C)NCC(O)COc1cccc2ccccc12 (configuration not stated) [PROPRANOLOL]	2040 nm/s	2400 nm/s	100%	580 nm/s	
OC[C@H]1O[C@H](OC[C@H]2O[C@H](O[C@]3(CO)O[C@H](CO)[C@@H](O)[C@@H]3O)[C@H](O)[C@@H](O)[C@@H]2O)[C@H](O)[C@@H](O)[C@H]1O [RAFFINOSE]		59 nm/s	0%	0.51 nm/s	
O=C(O)c1cc(/N=N/c2ccc(S(=O)(=O)Nc3ccccn3)cc2)ccc1O [SULFASALAZINE]		96 nm/s	12%		0.028 cm/s · 10E6
CCN1CCCC1CNC(=O)c1cc(S(N)(=O)=O)ccc1OC (configuration not stated) [SULPIRIDE]		110 nm/s	30%		
CC(C)(C)NCC(O)c1cc(O)cc(O)c1 (configuration not stated) [TERBUTALINE]	2.3 nm/s	410 nm/s	73%	9.6 nm/s	
CC(C)[C@H](N)C(=O)OCCOCn1cnc2c(=O)[nH]c(N)nc21 [VALACYCLOVIR]	23 nm/s	350 nm/s	36%	3.9 nm/s	
